What all share (type): functional
The test system of assay [1] is Mus musculus. Kind of assay: In vivo anticonvulsant activity in male albino mice using the maximal electroshock seizure(MES) test upon intraperitoneal administration, expressed as logarithm of effective dose. Put shortly: (§1)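 Mice (18–25 g) received the test agent intraperitoneally as a suspension in 0.5% (w/v) methylcellulose in water. A 60-cycle alternating current at 50 mA was applied for 0.2 s, and protection meant abolition of the hindlimb tonic extensor component. The ED50 was determined at the time of peak effect in groups of at least eight mice. At least two doses fell between 100% and 0% protection, and the 95% confidence interval was calculated by Finney's method.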
On the technique in general: The maximal electroshock test induces tonic seizures with an electrical stimulus.

Assay [2] concerns Mus musculus. Kind of assay: In vivo anticonvulsant activity in male albino mice using the maximal electroshock seizure(MES) test upon intraperitoneal administration, expressed as logarithm of effective dose; value ranges from 2.08 to 2.60.
The subject of assay [3] is Mus musculus. Kind of assay: In vivo anticonvulsant activity in male albino mice using the maximal electroshock seizure(MES) test upon intraperitoneal administration (exp 1). Particulars: ip. Put shortly:
(§2)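 Mice (18–25 g) received the compound ip as a suspension in 0.5% (w/v) methylcellulose in water. A 60-cycle alternating current of 50 mA was applied for 0.2 s. Protection was defined as abolition of the hindlimb tonic extensor component. […] ED50 and 95% confidence interval were calculated by Finney's methods.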

The test system of assay [4] is Mus musculus. Kind of assay: In vivo anticonvulsant activity in male albino mice using the maximal electroshock seizure(MES) test upon intraperitoneal administration (exp 2). Particulars: ip. The method in brief: as §2
Assay [5] concerns Mus musculus. Kind of assay: In vivo anticonvulsant activity in male albino mice using the maximal electroshock seizure(MES) test upon intraperitoneal administration, expressed as logarithm of effective dose; value ranges from 2.58 to 3.06. Put shortly: as §1
In assay [6] the test system is Mus musculus. In words: In vivo anticonvulsant activity in male albino mice using the maximal electroshock seizure(MES) test upon intraperitoneal administration; value ranges from 75.4 to 101. Conditions: ip.
Assay [7] relates to Mus musculus. In words: In vivo anticonvulsant activity in male albino mice using the maximal electroshock seizure(MES) test upon intraperitoneal administration; value ranges from 74.3 to 99.1. Particulars: ip. Put shortly: as §2
The subject of assay [8] is Mus musculus. Kind of assay: Anticonvulsant activity in mice following i.p. treatment and Maximal Electroshock Seizure (MES) test. The method in brief:
as §2

Assay [9] relates to Mus musculus. In words: In vivo anticonvulsant activity in male albino mice using the maximal electroshock seizure(MES) test upon intraperitoneal administration, expressed as logarithm of effective dose; value ranges from 2.01 to 2.63.
Assay [10] relates to Mus musculus. In words: In vivo anticonvulsant activity in male albino mice using the maximal electroshock seizure(MES) test upon intraperitoneal administration; value ranges from 34.9 to 45. Particulars: ip. The method in brief: as §1
The subject of assay [11] is Mus musculus. In words: In vivo anticonvulsant activity in male albino mice using the maximal electroshock seizure(MES) test upon intraperitoneal administration; value ranges from 51.9 to 68. Particulars: ip.
Assay [12] deals with Mus musculus. In words: In vivo anticonvulsant activity in male albino mice using the maximal electroshock (MES) test after intraperitoneal administration; value ranges from 21.4-40.8. Conditions: ip.
The test system of assay [13] is Mus musculus. In words: In vivo anticonvulsant activity in male albino mice using the maximal electroshock seizure(MES) test upon intraperitoneal administration. Conditions: ip. Put shortly:
as §2

The test system of assay [14] is Mus musculus. Kind of assay: In vivo anticonvulsant activity in male albino mice using the maximal electroshock (MES) test after intraperitoneal administration (exp 2). Conditions: ip. Put shortly: as §2
Assay [15] concerns Mus musculus. In words: In vivo anticonvulsant activity in male albino mice using the maximal electroshock (MES) test after intraperitoneal administration (exp 1). Particulars: ip. The method in brief:
as §2

In assay [16] the test system is Mus musculus. Kind of assay: In vivo anticonvulsant activity in male albino mice using the maximal electroshock seizure(MES) test upon intraperitoneal administration, expressed as logarithm of effective dose; value ranges from 2.63 to 3.12. Put shortly: as §1
Assay [17] deals with Mus musculus. Kind of assay: In vivo anticonvulsant activity in male albino mice using the maximal electroshock seizure(MES) test upon intraperitoneal administration (exp-2). Conditions: ip. Put shortly: as §1
In assay [18] the test system is Mus musculus. In words: In vivo anticonvulsant activity in male albino mice using the maximal electroshock seizure(MES) test upon intraperitoneal administration (exp-1). Particulars: ip. Put shortly: as §1

On to `CC(=O)NC(C(=O)NCc1ccccc1)c1cnccn1` (stereo not drawn), for which the “Log ED50” value in the assay on Mus musculus [1] amounted to 1.72 uM kg-1. Take `CC(=O)NC(C(=O)NCc1ccccc1)c1ccc[nH]1` (stereo not drawn): the “Log ED50” value in the assay on Mus musculus [1] was 1.77 uM kg-1. For the compound `CC(=O)NC(C(=O)NCc1ccccc1)c1cccs1` (stereo not drawn), in the assay on Mus musculus [1], the “Log ED50” value was found to be 2.19 uM kg-1. Turning to `CCC(C(=O)NCc1ccccc1)N(C)C(C)=O` (stereo not drawn), the “Log ED50” value in the assay on Mus musculus [2] was 2.6 uM kg-1. Further, the ED50 in the assay on Mus musculus [3] is > 30 mg/kg; with Mus musculus [4], < 100 mg/kg. On to `C=CC(=O)NC(COC)C(=O)NCc1ccccc1` (stereo not drawn), for which the “Log ED50” value with Mus musculus [5] was 3.06 uM kg-1. The ED50 in the assay with Mus musculus [3] was > 100 mg/kg; in the assay with Mus musculus [4] it was < 300 mg/kg. For the compound `CC(=O)NC(C(=N)S)C(=O)NCc1ccccc1` (stereo not drawn), the “Log ED50” value in the assay on Mus musculus [1] is 2.51 uM kg-1. In the assay on Mus musculus [6], the 50% effect level (ED50) was put at a dose of 86.2 mg/kg. In the case of `CCN(C(C)=O)C(C)C(=O)NCc1ccccc1` (stereo not drawn), the “Log ED50” value in the assay on Mus musculus [1] amounted to 2.53 uM kg-1. For the same compound, the median effective dose (ED50) in the assay with Mus musculus [7] was found to be 85 mg/kg. Turning to `CC(=O)NC(C(=O)NCc1ccccc1)c1ccccc1` (stereo not drawn), the “Log ED50” value in the assay with Mus musculus [1] stood at 2.06 uM kg-1. As for `CC(=O)NC(C(=O)NCc1ccccc1)c1ncccn1` (stereo not drawn), in the assay on Mus musculus [1], the “Log ED50” value is recorded as 1.46 uM kg-1. With `CC(=O)NC(NNC(=O)OCc1ccccc1)C(=O)NCc1ccccc1` (stereo not drawn), in the assay with Mus musculus [8], the “Log ED50” value came to 2.18 uM kg-1. As to `COC(NC(C)=O)C(=O)NCc1ccccc1` (stereo not drawn), in the assay with Mus musculus [8], the “Log ED50” value is on record as 2.62 uM kg-1. Turning to `CC(=O)NC(C(=O)NCc1ccccc1)c1ccc(C)[nH]1` (stereo not drawn), in the assay on Mus musculus [1], the “Log ED50” value stood at 2.12 uM kg-1.

For the compound `CC(=O)NC(O)C(=O)NCc1ccccc1` (stereo not drawn), in the assay with Mus musculus [8], the “Log ED50” value is recorded as 2.56 uM kg-1. Regarding `C/C(S)=N\C(C(=O)NCc1ccccc1)c1ccco1` (stereo not drawn), in the assay on Mus musculus [1], the “Log ED50” value was found to be 1.8 uM kg-1. As for `COCC(NC=O)C(=O)NCc1ccccc1` (stereo not drawn), the ED50 with Mus musculus [3] was > 30 mg/kg; with Mus musculus [4], < 100 mg/kg. For the same compound, the “Log ED50” value in the assay on Mus musculus [9] turned out to be 2.63 uM kg-1. As for `CC(=O)NC(C(=O)NCc1ccccc1)N(C)C` (stereo not drawn), the “Log ED50” value in the assay with Mus musculus [8] was found to be 2.26 uM kg-1. Turning to `CC(=O)NC(C(=O)NCc1ccccc1)c1ccsc1` (stereo not drawn), in the assay with Mus musculus [1], the “Log ED50” value amounted to 2.48 uM kg-1.

Turning to `CC(=O)NC(C(=O)NCc1ccccc1)c1ccco1` (stereo not drawn), the “Log ED50” value in the assay with Mus musculus [1] was 1.58 uM kg-1. Take `CC(=O)NC(N)C(=O)NCc1ccccc1` (stereo not drawn): in the assay with Mus musculus [8], the “Log ED50” value turned out to be 2.47 uM kg-1. On to `CC(=O)NC(C(=O)NCc1cccc(F)c1)c1ccco1` (stereo not drawn), for which, in the assay with Mus musculus [1], the “Log ED50” value is 1.66 uM kg-1. For the compound `CCCC(NC(C)=O)C(=O)NCc1ccccc1` (stereo not drawn), the “Log ED50” value in the assay with Mus musculus [1] turned out to be 2.19 uM kg-1. Besides, it took a dose of 38.4 mg/kg to reach the 50% effect level in the assay with Mus musculus [10] (ED50). As to `CC(=O)NC(=O)NCc1ccccc1`, in the assay on Mus musculus [11], the ED50 is 60.1 mg/kg. Besides, in the assay on Mus musculus [1], the “Log ED50” value worked out at 2.5 uM kg-1. Turning to `CC(=O)NC(C(=O)NCc1ccccc1)c1ccccn1` (stereo not drawn), in the assay with Mus musculus [1], the “Log ED50” value is recorded as 1.58 uM kg-1. The compound `CNC(C)C(=O)NCc1ccccc1` (stereo not drawn) had an ED50 with Mus musculus [12] of 31.2 mg/kg. Besides, the “Log ED50” value in the assay on Mus musculus [8] is listed as 2.21 uM kg-1. As for `C=CCC(NC(C)=O)C(=O)NCc1ccccc1` (stereo not drawn), the “Log ED50” value in the assay with Mus musculus [1] is on record as 2.16 uM kg-1. `COCC(NC(C)=O)C(=O)N(C)Cc1ccccc1` (stereo not drawn): the “Log ED50” value in the assay on Mus musculus [5] is reported as 3.06 uM kg-1. Moreover, the ED50 with Mus musculus [3] was > 100 mg/kg; in the assay with Mus musculus [4], < 300 mg/kg. As for `CC(=O)NCC(C)C(=O)NCc1ccccc1` (stereo not drawn), in the assay with Mus musculus [1], the “Log ED50” value stood at 3.06 uM kg-1. Also, in the assay on Mus musculus [13], the 50% effect level (ED50) was put at a dose of 270 mg/kg.

On to `CC(N)C(=O)NCc1ccccc1` (stereo not drawn), for which the “Log ED50” value with Mus musculus [8] is listed as 3.23 uM kg-1. For the same compound, the values for the ED50 in the assay on Mus musculus [14] and in the assay on Mus musculus [15] were < 300 mg/kg and > 100 mg/kg, respectively.

On to `CCC(NC(C)=O)C(=O)NCc1ccccc1` (stereo not drawn), for which, in the assay on Mus musculus [16], the “Log ED50” value was 3.12 uM kg-1. In addition, the figures for the ED50 in the assay with Mus musculus [17] and in the assay on Mus musculus [18] were < 300 mg/kg and > 100 mg/kg, respectively.

Consider `CON(C)C(NC(C)=O)C(=O)NCc1ccccc1` (stereo not drawn), for which, in the assay with Mus musculus [8], the “Log ED50” value worked out at 1.4 uM kg-1.

Usually ED50 stands for the dose at which the effect has come halfway, by size or by number of responders. A lower ED50 goes with an effect at a small dose.

These data come from ChEMBL document CHEMBL1135992, “Quantitative structure-activity relationship analysis of functionalized amino acid anticonvulsant agents using k nearest neighbor and simulated annealing PLS methods” (2002).
